Published values collected from several papers.
Each line is one published result; the experiments were not run side by side.

SMILES | tested on | assay | test system | conditions | quantity | value
N#Cc1ccc(Oc2ccc(C(=O)C(Cl)Cl)cc2[N+](=O)[O-])cc1 | NCI-H1975 | cell growth or viability, MTT | – | 2.5 µM | inhibition | 96.8%
Nc1nc(N)c(OCCCOc2ccccc2CCC(=O)O)c(C2CCNCC2)n1 | Mycobacterium avium | microbial growth, resazurin | – | – | MIC | 6.2 µg/mL
CC(=O)Nc1ccc(Oc2ccc(C(=O)C(Cl)Cl)cc2[N+](=O)[O-])cc1Cl | NCI-H1975 | cell growth or viability, MTT | – | 2.5 µM | inhibition | 96.5%
O=C(O)CO/N=c1\cc2n(-c3ccc(Cl)cc3)c3ccccc3nc-2cc1Nc1ccc(Cl)cc1 | Mycobacterium avium | microbial growth | ATCC700898 | – | MIC | 0.94 µM
O=C(c1ccc(Oc2ccc3cc(Br)ccc3c2Cl)c([N+](=O)[O-])c1)C(Cl)Cl | NCI-H1975 | cell growth or viability, MTT | – | 2.5 µM | inhibition | 85.4%
CCOC(=O)CNC(=O)CO/N=c1\cc2n(-c3ccc(Cl)cc3)c3ccccc3nc-2cc1Nc1ccc(Cl)cc1 | Mycobacterium avium | microbial growth | ATCC700898 | – | MIC | 1.88 µM
COc1cccc2c1C(=O)c1c(O)c3c(c(O)c1C2=O)C[C@@](O)(C(=O)CO)C[C@@H]3O[C@H]1C[C@H](N)[C@H](O)[C@H](C)O1 | NCI-H1975 | cell growth or viability, MTT | – | 2.5 µM | inhibition | 97.7%
CN(Cc1ccc(C(C)(C)C)cc1)Cc1cccc2ccccc12 | Trichophyton rubrum | microbial growth, disc diffusion | ATCC28188 | 0.512 µg/mL, 6 days | inhibition zone | ≥ 55 mm
CO/N=c1\cc2n(-c3ccc(Cl)cc3)c3ccccc3nc-2cc1Nc1ccc(Cl)cc1 | Mycobacterium avium | microbial growth | ATCC700898 | – | MIC | 0.47 µM
CC(=O)OCCCOc1ccc(C(=O)C(Cl)Cl)cc1[N+](=O)[O-] | NCI-H1975 | cell growth or viability, MTT | – | 2.5 µM | inhibition | 78.2%
O/N=c1\cc2n(-c3ccc(Cl)cc3)c3ccccc3nc-2cc1Nc1ccc(Cl)cc1 | Mycobacterium avium | microbial growth | – | clinical isolate | MIC | > 30 µM
NCC[C@H](O)C(=O)N[C@@H]1C[C@H](N)[C@@H](O[C@H]2O[C@H](CN)[C@@H](O)[C@H](O)[C@H]2O)[C@H](O)[C@H]1O[C@H]1O[C@H](CO)[C@@H](O)[C@H](N)[C@H]1O | Mycobacterium avium | microbial growth, resazurin | – | – | MIC | 1.7 µg/mL
O=C(c1ccc(Oc2ccc(-c3ccccc3)cc2)c([N+](=O)[O-])c1)C(Cl)Cl | NCI-H1975 | cell growth or viability, MTT | – | 2.5 µM | inhibition | 85.2%
O=C(CO/N=c1\cc2n(-c3ccc(Cl)cc3)c3ccccc3nc-2cc1Nc1ccc(Cl)cc1)NCc1ccc2c(c1)CCO2 | Mycobacterium avium | microbial growth | ATCC700898 | – | MIC | 1.88 µM
C=CC(=O)NC1CCN(c2ncc3ncnc(Nc4ccc(Oc5ccc6c(c5)ncn6C)c(C)c4)c3n2)CC1 | HCC1428 | cell growth or viability | – | – | EC50 | 7.04 µM
CN(Cc1ccc(C2(C(F)(F)F)CC2)cc1)Cc1cccc2ccccc12 | Trichophyton rubrum | microbial growth, disc diffusion | ATCC28188 | 0.064 µg/mL, 6 days | inhibition zone | ≥ 55 mm
CCCCCc1nc(N)nc(N)c1OCCCOc1ccccc1CCC(=O)O | Mycobacterium avium | microbial growth, resazurin | – | – | MIC | 0.6 µg/mL
O=C(CO/N=c1\cc2n(-c3ccc(Cl)cc3)c3ccccc3nc-2cc1Nc1ccc(Cl)cc1)NCc1ccc(C(F)(F)F)cc1 | Mycobacterium avium | microbial growth | ATCC700898 | – | MIC | > 30 µM
